Results: article PMC4215946 (Bioorganic & medicinal chemistry, 2013)

What was measured:
[1] = Solubility observation in cell culture medium; type: physicochemical; settings: cell culture medium (aqueous environment)
[2] = tested on: CEM cells; assay: Annexin V/PI apoptosis/necrosis assay; type: cell-based, human; settings: 72 h
Outline: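 CEM cells in RPMI/10% heat-inactivated FBS, 50,000 per well, rested 1 h, then dosed from DMSO dilutions; 72 h, 37 °C, 5% CO2. Collected on ice, annexin V-FITC/PI in binding buffer 15 min on ice, dark; ~10,000 events by flow. Apoptotic = early+late annexin-positive; PI-only = necrotic. Controls: untreated, 1% DMSO, 1 mM H2O2. Four wells; three independent experiments.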

[3] = tested on: CEM cells; assay: Mitochondrial membrane potential; type: cell-based, human
Outline: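 CEM cells grown in RPMI with 10% heat-inactivated FBS at 37 °C, 5% CO2, then given 1 µM final test compound for 6 and 8 h. Stained with JC-1 (MitoProbe) per kit protocol: red aggregates mean polarized mitochondria, green monomers mean depolarized. Green cells scored by flow cytometry, about 10,000 events per sample. Controls were 50 µM CCCP, 1% v/v DMSO and untreated cells. Triplicates, mean ± standard deviation; two-tailed paired t-test.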

[4] = tested on: caspase-3; assay: Live-cell detection of intracellular caspase-3 activation; type: cell-based, human; settings: CEM cells, 1 µM, 8 h
Outline: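 CEM cells in RPMI with 10% heat-inactivated FBS and penicillin/streptomycin, 37 °C, 5% CO2, seeded at 50,000 per well. Exposed to 1 µM test compound (DMSO dilutions) for 8 h, then labelled with fluorogenic NucView 488 caspase-3/7 live-cell substrate. Green-positive cells counted by flow cytometry, about 10,000 events per sample. Controls were 50 µM CCCP, 1% v/v DMSO and untreated cells. Mean ± standard deviation; two-tailed paired t-test.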

In the case of `CCC(=O)c1cc(O)c2ccccc2c1O` [Compound 4, 2-Propanoyl-1,4-naphthohydroquinone], the “solubility in cell culture medium” value [1] is reported as “generated insoluble crystals when added to the cell culture medium”.

For `C/C=C/C(=O)c1cc(O)c2ccccc2c1O` [Compound 7, 2-Crotonyl-1,4-naphthohydroquinone], the “apoptosis (annexin V-FITC positive cells, early + late)” value ([2]; 50 µM) was 1.7% and the “mode of cell death (apoptosis vs necrosis)” value ([2]; 50 µM) was “elicited a substantial amount of necrosis instead of apoptosis”.

For `CCCCCCCCCCCC(=O)c1cc(O)c2ccccc2c1O` [Compound 3, 2-Dodecanoyl-1,4-naphthohydroquinone], the “mitochondrial depolarization (JC-1 green signal)” value ([3]; 1 µM, 6 and 8 h) was “induced a significant increase in mitochondrial depolarization from 6 to 8 h”, the “apoptosis (annexin V-FITC positive cells, early + late)” value ([2]; 10 µM) was 95.35% and the “mode of cell death (apoptosis vs necrosis)” value ([2]; 10 µM) was “preferentially induce cell death via apoptosis”. The caspase-3 activation [4] was “has a tendency to induce cytotoxicity via caspase-3 activation”.

For `N#CC(C#N)=NNc1cccc(Cl)c1` [CCCP, carbonyl cyanide 3-chlorophenylhydrazone, reference compound], the “mitochondrial depolarization (JC-1 green signal)” value ([3]; 50 µM, positive control) was “strongly induced mitochondrial depolarization”.
